From ChEMBL document CHEMBL4765357, “Development of small-molecule inhibitors of fatty acyl-AMP and fatty acyl-CoA ligases in Mycobacterium tuberculosis” (Eur J Med Chem, 2020)
≈ marks a conversion by molar mass, not a printed value.

How the values were obtained:
[1] = tested on: Mycobacterium tuberculosis; assay: (§1) Antimycobacterial activity against isoniazid/rifampicin/ethambutol/pyrazinamide/streptomycin/kanamycin/para-aminosalicylic acid/prothionamide multidrug-resistant Mycobacterium tuberculosis assessed as inhibition of bacterial growth under 7H9 medium condition after 7 to 14 days in presence of tylo-xapol by broth microdilution method; type: functional; settings: time 7-14 day
Outline: (§2)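 Clinical MDR/XDR Mtb strains tested by broth microdilution in GAST or 7H9 with tyloxapol (0.05%), BSA fraction V (5 g/L) and NaCl (0.8 g/L) plus a carbon source. Compounds were dosed from DMSO stocks against DMSO vehicle controls. Inoculum was 10⁴-10⁵ cells per assay, with growth monitored at days 7 and 14. MIC is the concentration causing >99% inhibition.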

[2] = tested on: Mycobacterium tuberculosis; assay: Antimycobacterial activity against isoniazid/rifampicin/ethambutol/para-aminosalicylic acid extensively drug-resistant Mycobacterium tuberculosis assessed as inhibition of bacterial growth under 7H9 medium condition after 7 to 14 days by broth microdilution method; type: functional; settings: time 7-14 day; outline: as §2
[3] = tested on: Mycobacterium tuberculosis; assay: as §1, with “days” for “days in presence of tylo-xapol”; type: functional; settings: time 7-14 day; outline: as §2
[4] = tested on: Mycobacterium tuberculosis; assay: Antimycobacterial activity against isoniazid/rifampicin/ethambutol/para-aminosalicylic acid extensively drug-resistant Mycobacterium tuberculosis assessed as inhibition of bacterial growth under GAST medium condition after 7 to 14 days by broth microdilution method; type: functional; settings: time 7-14 day; outline: as §2
[5] = tested on: Mycobacterium tuberculosis; assay: Antimycobacterial activity against isoniazid/rifampicin/ethambutol/streptomycin/ofloxacin/para-aminosalicylic acid/prothionamide multidrug-resistant Mycobacterium tuberculosis assessed as inhibition of bacterial growth under GAST medium condition after 7 to 14 days by broth microdilution method; type: functional; settings: time 7-14 day; outline: as §2
[6] = tested on: Mycobacterium tuberculosis; assay: Antimycobacterial activity against isoniazid/rifampicin/ethambutol/streptomycin/ofloxacin/para-aminosalicylic acid/prothionamide multidrug-resistant Mycobacterium tuberculosis assessed as inhibition of bacterial growth under 7H9 medium condition after 7 to 14 days by broth microdilution method; type: functional; settings: time 7-14 day; outline: as §2
[7] = tested on: Mycobacterium tuberculosis; assay: Antimycobacterial activity against isoniazid/rifampicin/ethambutol/pyrazinamide/streptomycin/kanamycin/para-aminosalicylic acid/prothionamide multidrug-resistant Mycobacterium tuberculosis assessed as inhibition of bacterial growth under GAST medium condition after 7 to 14 days by broth microdilution method; type: functional; settings: time 7-14 day; outline: as §2
[8] = tested on: Mycobacterium tuberculosis; assay: Antimycobacterial activity against isoniazid/rifampicin/ethambutol/kanamycin/ofloxacin multidrug-resistant Mycobacterium tuberculosis assessed as inhibition of bacterial growth under GAST medium condition after 7 to 14 days by broth microdilution method; type: functional; settings: time 7-14 day; outline: as §2
[9] = tested on: Mycobacterium tuberculosis; assay: Antimycobacterial activity against isoniazid/rifampicin/ethambutol/kanamycin/ofloxacin multidrug-resistant Mycobacterium tuberculosis assessed as inhibition of bacterial growth under 7H9 medium condition after 7 to 14 days by broth microdilution method; type: functional; settings: time 7-14 day; outline: as §2
[10] = molecular target: T1, Long-chain-fatty-acid--AMP ligase FadD32 (Mycobacterium tuberculosis (strain ATCC 25618 / H37Rv), UniProt O53580); assay: Inhibition of Mycobacterium tuberculosis H37Rv FAAL32 expressed in Escherichia coli BL21(DE3) cells incubated for 2 hrs in presence of [C14] fatty acid by SDS-PAGE analysis; settings: read-out: Ki(app)
T1 sequence (O53580 whole entry): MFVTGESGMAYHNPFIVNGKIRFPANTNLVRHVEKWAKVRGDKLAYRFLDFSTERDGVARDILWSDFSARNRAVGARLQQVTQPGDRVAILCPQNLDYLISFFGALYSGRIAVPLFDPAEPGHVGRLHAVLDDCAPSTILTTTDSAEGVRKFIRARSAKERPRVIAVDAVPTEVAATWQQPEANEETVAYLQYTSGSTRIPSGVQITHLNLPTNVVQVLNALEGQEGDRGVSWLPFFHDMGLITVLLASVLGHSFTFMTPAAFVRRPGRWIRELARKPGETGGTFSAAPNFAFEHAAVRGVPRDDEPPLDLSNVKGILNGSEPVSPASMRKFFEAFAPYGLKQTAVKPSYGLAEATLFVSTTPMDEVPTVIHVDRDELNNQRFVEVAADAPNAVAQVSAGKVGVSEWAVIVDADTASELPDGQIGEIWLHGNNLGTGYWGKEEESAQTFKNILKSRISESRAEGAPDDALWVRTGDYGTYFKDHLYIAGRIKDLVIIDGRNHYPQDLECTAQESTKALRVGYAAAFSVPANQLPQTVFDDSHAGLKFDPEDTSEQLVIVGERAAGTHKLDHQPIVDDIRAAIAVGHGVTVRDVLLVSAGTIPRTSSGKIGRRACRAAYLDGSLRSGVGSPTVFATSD

| Compound | MIC [1] | MIC [2] | MIC [3] | MIC [4] | MIC [5] | MIC [6] | MIC [7] | MIC [8] | MIC [9] | Ki [10] |
| --- | --- | --- | --- | --- | --- | --- | --- | --- | --- | --- |
| CCCCCCCCCOCC(=O)NS(=O)(=O)OC[C@H]1O[C@@H](n2cnc3c(N)ncnc32)[C@H](O)[C@@H]1O | 12.5 µM | 6.25 µM (≈ 3.32 µg/mL) | 12.5 µM (≈ 6.63 µg/mL) | 0.78 µM (≈ 0.414 µg/mL) | 6.25 µM (≈ 3.32 µg/mL) | 50 µM (≈ 26.5 µg/mL) | 1.56 µM (≈ 0.828 µg/mL) | 0.39 µM (≈ 0.207 µg/mL) | 6.25 µM (≈ 3.32 µg/mL) | – |
| CCCCCCCCCCCC(=O)NS(=O)(=O)OC[C@H]1O[C@@H](n2cnc3c(N)ncnc32)[C@H](O)[C@@H]1O | 12.5 µM | 6.25 µM (≈ 3.3 µg/mL) | 12.5 µM (≈ 6.61 µg/mL) | 6.25 µM (≈ 3.3 µg/mL) | 12.5 µM (≈ 6.61 µg/mL) | 12.5 µM (≈ 6.61 µg/mL) | 25 µM (≈ 13.2 µg/mL) | 3.13 µM (≈ 1.65 µg/mL) | 6.25 µM (≈ 3.3 µg/mL) | – |
| [N-]=[N+]=NCCCCCCCCCCCC(=O)NS(=O)(=O)OC[C@H]1O[C@@H](n2cnc3c(N)ncnc32)[C@H](O)[C@@H]1O | 6.25 µM | 12.5 µM (≈ 7.12 µg/mL) | 50 µM (≈ 28.5 µg/mL) | 3.13 µM (≈ 1.78 µg/mL) | 625 µM (≈ 356 µg/mL) | 25 µM (≈ 14.2 µg/mL) | 3.13 µM (≈ 1.78 µg/mL) | 3.13 µM (≈ 1.78 µg/mL) | 625 µM (≈ 356 µg/mL) | – |
| C=CCCCCCCCCC(=O)NS(=O)(=O)OC[C@H]1O[C@@H](n2cnc3c(N)ncnc32)[C@H](O)[C@@H]1O | 6.25 µM | 12.5 µM (≈ 6.41 µg/mL) | 50 µM (≈ 25.6 µg/mL) | 3.13 µM (≈ 1.6 µg/mL) | 3.13 µM (≈ 1.6 µg/mL) | 25 µM (≈ 12.8 µg/mL) | 3.13 µM (≈ 1.6 µg/mL) | 3.13 µM (≈ 1.6 µg/mL) | 625 µM (≈ 320 µg/mL) | – |
| CCCCCCCCCCCCCC(=O)NS(=O)(=O)OC[C@H]1O[C@@H](n2cnc3c(N)ncnc32)[C@H](O)[C@@H]1O | 12.5 µM | 6.25 µM (≈ 3.48 µg/mL) | 25 µM (≈ 13.9 µg/mL) | 6.25 µM (≈ 3.48 µg/mL) | 12.5 µM (≈ 6.96 µg/mL) | 12.5 µM (≈ 6.96 µg/mL) | 12.5 µM (≈ 6.96 µg/mL) | 6.25 µM (≈ 3.48 µg/mL) | 3.13 µM (≈ 1.74 µg/mL) | – |
| NNC(=O)c1ccncc1 [ISONIAZID] | 2 µM | 2 µM (≈ 0.274 µg/mL) | 2 µM (≈ 0.274 µg/mL) | 4 µM (≈ 0.549 µg/mL) | 8 µM (≈ 1.1 µg/mL) | 8 µM (≈ 1.1 µg/mL) | > 8 µM | 4 µM (≈ 0.549 µg/mL) | 2 µM (≈ 0.274 µg/mL) | – |
| Nc1ncnc2c1ncn2[C@@H]1O[C@H](COS(=O)(=O)NC(=O)CCCCCCCCCCOc2ccccc2)[C@@H](O)[C@H]1O | 12.5 µM | 12.5 µM (≈ 7.58 µg/mL) | 12.5 µM (≈ 7.58 µg/mL) | – | 625 µM (≈ 379 µg/mL) | 50 µM (≈ 30.3 µg/mL) | 6.25 µM (≈ 3.79 µg/mL) | – | 12.5 µM (≈ 7.58 µg/mL) | – |
| CCCCCCCCCCCCOP(=O)(O)OC[C@H]1O[C@@H](n2cnc3c(N)ncnc32)[C@H](O)[C@@H]1O | – | – | – | – | – | – | – | – | – | 110 nM |
